By inhibition is commonly meant the relative decrease from the control value, in per cent.

Calls of active or inactive are those of the source. No cut-off for these calls is given here.

These results are taken from ChEMBL document CHEMBL4184223 (Bioorg Med Chem Lett, 2018).

The test system of data set [1] is Cortical neurone. Put plainly: Neuroprotective activity against amyloid beta (1 to 42) peptide-induced cytotoxicty in CD1 mouse primary cortical neurons assessed as increase in cell viability at 0.1 to 10 uM pre-incubated for 1 hr before amyloid beta (1 to 42) addition and measured after 24 hrs by CCK8 assay. The data set is classed as functional, cell-based.
The test system of data set [2] is Cortical neurone. Put plainly: Toxicity in CD1 mouse primary cortical neurons assessed as effect on cell viability at 0.01 to 1 uM incubated for 24 hrs by CCK8 assay. The format is cell-based. An outline of the steps: (§1)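 Primary cortical neuron cultures were given compound alone across a concentration range, without Aβ. Cell viability was measured by CCK8 and expressed as percent reduction in viable cells. Data are mean ± SD of three independent experiments.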
(In general: Formazan colour is commonly taken as a measure of viable cells.)

In data set [3] the test system is Cortical neurone. Put plainly: Neuroprotective activity against amyloid beta (1 to 42) peptide-induced cytotoxicty in CD1 mouse primary cortical neurons assessed as increase in cell viability at 0.01 to 1 nM pre-incubated for 1 hr before amyloid beta (1 to 42) addition and measured after 24 hrs by CCK8 assay. The data set is classed as functional.
Data set [4] is described as follows: Toxicity in African green monkey CV1 cells assessed as effect on cell viability incubated for 24 hrs by CCK8 assay.
The subject of data set [5] is BV-2 (Mus musculus). Put plainly: Antiinflammatory activity in mouse BV-2 cells assessed as inhibition of LPS-induced TNF-alpha production pre-incubated for 1 hr before LPS stimulation for 23 hrs by ELISA method.
Data set [6] relates to BV-2 (Mus musculus). Put plainly: Antiinflammatory activity in mouse BV-2 cells assessed as inhibition of LPS-induced TNF-alpha production at 20 nM pre-incubated for 1 hr before LPS stimulation for 23 hrs by ELISA method. Background: An ELISA detects its analyte on a solid surface through an enzyme-linked reagent.
The test system of data set [7] is Cortical neurone. The data set is described as follows: Neuroprotective activity against amyloid beta (1 to 42) peptide-induced cytotoxicty in CD1 mouse primary cortical neurons assessed as increase in cell viability at 1 to 10 nM pre-incubated for 1 hr before amyloid beta (1 to 42) addition and measured after 24 hrs by CCK8 assay. The format is functional, cell-based.

Data set [8] can be described thus: Toxicity in CD1 mouse primary cortical neurons assessed as effect on cell viability at 25 nM incubated for 24 hrs by CCK8 assay. The format is cell-based, Cortical neurone. To be noted: read-out: Activity. An outline of the steps: (§2)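 Primary cortical neuron cultures were exposed to compound alone at the stated concentration. Viability was measured by CCK8 and expressed as the percentage reduction in viable cells.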

A short description of data set [9]: Toxicity in CD1 mouse primary cortical neurons assessed as effect on cell viability at 50 nM incubated for 24 hrs by CCK8 assay. The format is cell-based, Cortical neurone. To be noted: read-out: Activity. An outline of the steps: as §2
The nature of data set [10]: Toxicity in CD1 mouse primary cortical neurons assessed as effect on cell viability at 100 nM incubated for 24 hrs by CCK8 assay. The data set is classed as cell-based, Cortical neurone. To be noted: read-out: Activity. The method in brief: as §2
Data set [11] concerns Cortical neurone. Put plainly: Neuroprotective activity against amyloid beta (1 to 42) peptide-induced cytotoxicty in CD1 mouse primary cortical neurons assessed as increase in cell viability at 0.01 nM pre-incubated for 1 hr before amyloid beta (1 to 42) addition and measured after 24 hrs by CCK8 assay. The data set is classed as functional.
Data set [12] can be described thus: Stability in neurobasal cell culture medium supplemented with B-27 and N2 assessed as compound hydrolysis by LC-HR MS method. The data set is classed as physicochemical. The settings on record: read-out: Drug degradation. The method in brief:
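Compound was incubated in neurobasal culture medium containing B-27 and N2 at 37 °C for 24 h, with no enzyme present. The remaining compound concentration was then quantified by LC-HRMS.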

For data set [13], the system named is Cortical neurone. The data set is described as follows: Toxicity in CD1 mouse primary cortical neurons assessed as effect on cell viability at =< 10 nM incubated for 24 hrs by CCK8 assay. The format is cell-based. The method in brief: as §1
Data set [14] deals with BV-2 (Mus musculus). The data set is described as follows: Antiinflammatory activity in mouse BV-2 cells assessed as inhibition of LPS-induced TNF-alpha production at 10 nM pre-incubated for 1 hr before LPS stimulation for 23 hrs by ELISA method.
The test system of data set [15] is BV-2 (Mus musculus). The data set is described as follows: Antiinflammatory activity in mouse BV-2 cells assessed as inhibition of LPS-induced TNF-alpha production at 10 to 1000 nM pre-incubated for 1 hr before LPS stimulation for 23 hrs by ELISA method.
For data set [16], the system named is Cortical neurone. The data set is described as follows: Neuroprotective activity against amyloid beta (1 to 42) peptide-induced cytotoxicty in CD1 mouse primary cortical neurons assessed as increase in cell viability at 100 to 1000 nM pre-incubated for 1 hr before amyloid beta (1 to 42) addition and measured after 24 hrs by CCK8 assay. The format is functional, cell-based.

The subject of data set [17] is Cortical neurone. Put plainly: Toxicity in CD1 mouse primary cortical neurons assessed as effect on cell viability at 1000 nM incubated for 24 hrs by CCK8 assay. The format is cell-based. To be noted: 1 µM. An outline of the steps: as §1

Regarding `CC(C)[C@]1(O)[C@H](F)[C@@H]2O[C@]23[C@]2(O[C@H]2C[C@H]2C4=C(CC[C@@]23C)C(=O)OC4)[C@@H]1O`, the result in data set [1] was Active. Further, the Activity entry in data set [2] is given as “Non-Toxic”.

For `CC(C)[C@]12O[C@H]1[C@@H]1O[C@]13[C@]1(O[C@H]1C[C@H]1C4=C(CC[C@@]13C)C(=O)OC4)[C@H]2F`, in data set [3], the result was inactive. Moreover, the Activity result in data set [4] is “Non-Toxic”; in data set [5], “Dose-dependent effect”. Also, the inhibition at 0.02 µM in [6] came to 100%.

On to `CC(C)[C@]12O[C@H]1[C@@H]1O[C@@]13[C@@]1(C)CCC4=C(COC4=O)[C@@H]1CC[C@@]3(O)[C@@H]2O`, for which the Activity entry in [2] and in [4] was “Non-Toxic” throughout. Besides, the result in data set [7] was Active.

As to `CC(C)[C@]12O[C@H]1[C@@H]1O[C@@]13[C@@]1(C)CCC4=C(COC4=O)[C@@H]1C[C@@H]1O[C@@]13C2=O` [TRIPTONIDE], in data set [1], the outcome was inactive. Moreover, the Activity entry in [4] was “Non-Toxic”. The inhibition at 0.02 µM in [6] stood at 100%.

As for `CC(C)[C@]12O[C@H]1[C@@H]1O[C@]13[C@]1(O[C@H]1C[C@H]1C4=C(CC[C@@]13C)C(=O)OC4)[C@@H]2O` [TRIPTOLIDE], the Activity was 100% in data set [3], 100% in data set [11] and “Dose-dependent effect” in [5]. Moreover, the viability at 24 h, 0.025 µM in data set [8] is 27.2%. Further, the viability at 24 h, 0.05 µM in [9] stood at 62.8%. For the same compound, the viability at 24 h, 0.1 µM in data set [10] is 76.5%. For the same compound, the degraded in data set [12] turned out to be 13%.

For the compound `CC(C)[C@]1(O)[C@H](O)[C@@H]2O[C@]23[C@]2(O[C@H]2C[C@H]2C4=C(CC[C@@]23C)C(=O)OC4)[C@@H]1O`, the result in [1] was Active. Besides, in data set [2], the Activity result is “Non-Toxic”.

For the compound `CC(C)[C@]12O[C@H]1[C@@H]1O[C@]13[C@]1(O[C@H]1C[C@H]1C4=C(CC[C@@]13C)C(=O)OC4)[C@@H]2OC(=O)NC12CC3CC(C)(CC(C)(C3)C1)C2`, the Activity result in data set [3] is “Dose-dependent effect”; in [13] it was “Non-Toxic”; in [11], 100%; in [4] it was “Non-Toxic”; in [5], “Dose-dependent effect”. The viability at 24 h, 0.025 µM in data set [8] is 7.7%. In [9], the viability at 24 h, 0.05 µM worked out at 32.8%. In data set [10], the viability at 24 h, 0.1 µM amounted to 73.5%. The degraded in [12] turned out to be 13%. Further, the inhibition at 0.01 µM in data set [14] worked out at 100%.

Regarding `CC(C)C1=C[C@@H]2O[C@@]23[C@@]2(C)CCC4=C(COC4=O)[C@@H]2C[C@@H]2O[C@@]23C1=O`, the Activity entry was “Non-Toxic” in data set [2], “Non-Toxic” in data set [4] and “Dose-dependent effect” in [5]. Also, the outcome in data set [7] was Active. Also, the outcome in data set [15] was inactive.

In the case of `CC(C)[C@]12O[C@H]1[C@@H]1O[C@]13[C@]1(O[C@H]1C[C@H]1C4=C(CC[C@@]13C)C(=O)OC4)[C@@H]2OC(=O)NC(C)(C)C`, the result in data set [16] was inactive. Besides, in data set [17], the Activity entry is reported as “Toxic”.
